Experimental data reported in ChEMBL document CHEMBL1649117, “GRL-02031, a novel nonpeptidic protease inhibitor (PI) containing a stereochemically defined fused cyclopentanyltetrahydrofuran potent against multi-PI-resistant human immunodeficiency virus type 1 in vitro” (Antimicrob Agents Chemother, 2009).
pEC50: −log10 of the molar value.

How the values were obtained:
[1] = Selectivity index, ratio of CC50 for human MT2 cells to EC50 for HIV1 LAI; assay type: toxicity, cell-based; settings: read-out: Selectivity Index
[2] = Cytotoxicity against human MT2 cells by MTT assay; assay type: cell-based
[3] = system: Human immunodeficiency virus; experiment: Antiviral activity against HIV1 LAI infected in human MT2 cells after 7 days by MTT assay; assay type: functional, organism-based; settings: Human immunodeficiency virus 1, LAI, MT2, 168 h
[4] = system: Human immunodeficiency virus 1; experiment: Antiviral activity against HIV1 MOKW infected in human PHA-PBC assessed as inhibition of p24 Gag protein production by ELISA; assay type: functional, organism-based; settings: Human immunodeficiency virus 1, MOKW
Outline: (§1)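 Phytohemagglutinin-stimulated PBMs (10^6/ml) infected with 50 TCID50s of each primary isolate, cultured with or without drug in 10-fold serial dilutions. On day 7, supernatant p24 Gag was measured by automated chemiluminescent enzyme immunoassay. […] Triplicate.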

[5] = system: Human immunodeficiency virus 1; experiment: Antiviral activity against HIV1 TM harboring L10I/K14R/R41K/M46L/I54V/L63P/A71V/V82A/L90M/I93L in protease encoding region infected in human PHA-PBC assessed as inhibition of p24 Gag protein production by ELISA; assay type: functional, organism-based; settings: Human immunodeficiency virus 1, TM; outline: as §1
[6] = system: Human immunodeficiency virus 1; experiment: Antiviral activity against HIV1 MM harboring L10I/K43T/M46L/I54V/L63P/A71V/V82A/L90M/Q92K in protease encoding region infected in human PHA-PBC assessed as inhibition of p24 Gag protein production by ELISA; assay type: functional, organism-based; settings: Human immunodeficiency virus 1, MM; outline: as §1
[7] = system: Human immunodeficiency virus 1; experiment: Antiviral activity against HIV1 JSL harboring L10I/L24I/L33F/E35D/M36I/N37S/M46L/I54V/R57K/I62V/L63P/A71V/G73S/82A in protease encoding region infected in human PHA-PBC assessed as inhibition of p24 Gag protein production by ELISA; assay type: functional, organism-based; settings: Human immunodeficiency virus 1, JSL; outline: as §1
[8] = system: Human immunodeficiency virus 1; experiment: Antiviral activity against HIV1 B harboring L10I/I15V/E35D/N37E/K45R/I54V/L63P/A71V/V82T/L90M/I93L/C95F in protease encoding region infected in human PHA-PBC assessed as inhibition of p24 Gag protein production by ELISA; assay type: functional, organism-based; settings: Human immunodeficiency virus 1, B; outline: as §1
[9] = system: Human immunodeficiency virus 1; experiment: Ratio of EC50 for HIV1 MM harboring L10I/K43T/M46L/I54V/L63P/A71V/V82A/L90M/Q92K in protease encoding region infected to EC50 for HIV1 ERS104pre; assay type: functional
[10] = system: Human immunodeficiency virus 1; experiment: Ratio of EC50 for HIV1 JSL harboring L10I/L24I/L33F/E35D/M36I/N37S/M46L/I54V/R57K/I62V/L63P/A71V/G73S/82A in protease encoding region to EC50 for HIV1 ERS104pre; assay type: functional
[11] = system: Human immunodeficiency virus 1; experiment: Ratio of EC50 for HIV1 A harboring L10I/I15V/E35D/N37E/K45R/I54V/L63P/A71V/V82T/L90M/I93L/C95F in protease encoding region to EC50 for HIV1 ERS104pre; assay type: functional
[12] = system: Human immunodeficiency virus 1; experiment: Ratio of EC50 for HIV1 B harboring L10I/I15V/E35D/N37E/K45R/I54V/L63P/A71V/V82T/L90M/I93L/C95F in protease encoding region to EC50 for HIV1 ERS104pre; assay type: functional
[13] = system: Human immunodeficiency virus 1; experiment: Ratio of EC50 for HIV1 G harboring L10I/V11I/T12E/I15V/L19I/R41K/M46L/L63P/A71T/V82A/L90M in protease encoding region to EC50 for HIV1 ERS104pre; assay type: functional
[14] = system: Human immunodeficiency virus 1; experiment: Antiviral activity against HIV1 NL4-3 infected in human MT4 cells assessed as inhibition of p24 gag protein production by ELISA; assay type: functional, organism-based; settings: Human immunodeficiency virus 1, NL4-3, MT4
Outline: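 MT-4 cells (10^5/ml) were infected with 100 TCID50s of HIV-1 and cultured at 37°C with or without various drug concentrations. On day 7, supernatant p24 Gag was measured by automated chemiluminescent enzyme immunoassay. […] Assays were run in triplicate.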

[15] = system: Human immunodeficiency virus 1; experiment: Antiviral activity against HIV1 NL4-3 harboring L10F/V32I/M46I/I54M//A71V/I84V amino acid substitution in protease encoding region infected in human MT4 cells assessed as inhibition of p24 Gag protein production selected at 5 uM of amprenavir by ELISA; assay type: functional, organism-based; settings: Human immunodeficiency virus 1, NL4-3, MT4
Outline: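 Cell-free passage used day-7 supernatants. Variants were then tested in MT-4 cells (10^5/ml) with 100 TCID50s, with or without drug, at 37°C. Day-7 p24 Gag was read by chemiluminescent immunoassay; EC50 vs drug-free control; triplicate.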

[16] = system: Human immunodeficiency virus 1; experiment: Antiviral activity against HIV1 NL4-3 harboring L10F/D30N/K45I/A71V/T74S amino acid substitution in protease encoding region infected in human MT4 cells assessed as inhibition of p24 Gag protein production selected at 5 uM of nelfinavir by ELISA; assay type: functional, organism-based; settings: Human immunodeficiency virus 1, NL4-3, MT4
Outline: (§2)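 HIV-1NL4-3 (500 TCID50s) was passaged in MT-4 cells, starting at 0.01–0.03 µM PI and raising the drug generally two- to threefold as virus propagated. Cell-free passage used day-7 supernatants. Variants were then tested in MT-4 cells (10^5/ml) with 100 TCID50s, with or without drug, at 37°C. Day-7 p24 Gag was read by chemiluminescent immunoassay; EC50 vs drug-free control; triplicate.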

[17] = system: Human immunodeficiency virus 1; experiment: Antiviral activity against HIV1 NL4-3 harboring M46I/V82F/I84V amino acid substitution in protease encoding region infected in human MT4 cells assessed as inhibition of p24 Gag protein production selected at 5 uM of ritonavir by ELISA; assay type: functional, organism-based; settings: Human immunodeficiency virus 1, NL4-3, MT4; outline: as §2
[18] = system: Human immunodeficiency virus 1; experiment: Ratio of EC50 for HIV1 NL4-3 harboring L10F/V32I/M46I/I54M//A71V/I84V amino acid substitution in protease encoding region to EC50 for HIV1 NL4-3; assay type: functional
Outline: (§3)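 MT-4 cells (10^5/ml) infected with 100 TCID50s of PI-selected HIV-1NL4-3 variants or the parental strain, with or without serial drug concentrations, at 37°C. Day 7 supernatant p24 Gag measured by chemiluminescent enzyme immunoassay. […] Triplicate. Ratio is variant EC50 over wild-type EC50.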

[19] = system: Human immunodeficiency virus 1; experiment: Ratio of EC50 for HIV1 NL4-3 harboring L10F/L24I/M46I/L63P/A71V/G73S/V82T amino acid substitution in protease encoding region to EC50 for HIV1 NL4-3; assay type: functional; outline: as §3
[20] = system: Human immunodeficiency virus 1; experiment: Ratio of EC50 for HIV1 NL4-3 harboring M46I/V82F/I84V amino acid substitution in protease encoding region to EC50 for HIV1 NL4-3; assay type: functional; outline: as §3
[21] = system: Human immunodeficiency virus 1; experiment: Ratio of EC50 for HIV1 NL4-3 harboring L23I/K43I/M46I/I50L/G51A/A71V amino acid substitution in protease encoding region to EC50 for HIV1 NL4-3; assay type: functional; outline: as §3
[22] = system: Human immunodeficiency virus 1; experiment: Ratio of EC50 for HIV1 NL4-3 harboring L10F/L33F/M46I/I47V/Q58E/V82I/I84V/I85V amino acid substitution in protease encoding region to EC50 for HIV1 NL4-3; assay type: functional; outline: as §3

SMILES	selectivity ratio [1]	pEC50 [3]	pEC50 [4]	pEC50 [6]	pEC50 [7]	pEC50 [8]	Ratio EC50 [9]	Ratio EC50 [10]	Ratio EC50 [11]	Ratio EC50 [12]	Ratio EC50 [13]	pEC50 [14]	pEC50 [15]	pEC50 [16]	pEC50 [17]	Ratio EC50 [18]	Ratio EC50 [19]	Ratio EC50 [20]	Ratio EC50 [21]	Ratio EC50 [22]	further results
COc1ccc(S(=O)(=O)N(C[C@@H]2CCC(=O)N2)C[C@@H](O)[C@H](Cc2ccccc2)NC(=O)O[C@@H]2C[C@@H]3CCO[C@@H]3C2)cc1	> 3600	7.55	7.59	7.39	7.37	7.54	2	2	1	1	1	7.64	7.43	7.44	7.11	2	2	3	1	>43	CC50 [2]: > 100 µM; pEC50 [5]: 7.59
CC(C)(C)NC(=O)[C@@H]1C[C@@H]2CCCC[C@@H]2CN1C[C@@H](O)[C@H](Cc1ccccc1)NC(=O)[C@H](CC(N)=O)NC(=O)c1ccc2ccccc2n1	710	7.85	8.40	–	6.49	6.52	30	36	11	33	3	8.10	7.80	7.55	8.00	2	3	1	4	1	CC50 [2]: 9.9 µM
CC(C)(C)NC(=O)[C@@H]1CN(Cc2cccnc2)CCN1C[C@@H](O)C[C@@H](Cc1ccccc1)C(=O)N[C@H]1c2ccccc2C[C@H]1O.O	1600	7.36	7.72	< 6.00	< 6.00	< 6.00	>48	>48	>48	>48	16	7.85	6.66	6.57	6.52	16	>71	21	24	3	pEC50 [5]: < 6.00
Cc1c(O)cccc1C(=O)N[C@@H](CSc1ccccc1)[C@H](O)CN1C[C@H]2CCCC[C@H]2C[C@H]1C(=O)NC(C)(C)C	–	7.64	7.64	< 6.00	< 6.00	< 6.00	>63	>63	21	>63	14	–	6.77	< 6.00	6.62	10	36	13	12	1	pEC50 [5]: < 6.00
CC(C)CN(C[C@@H](O)[C@H](Cc1ccccc1)NC(=O)O[C@H]1CCOC1)S(=O)(=O)c1ccc(N)cc1	> 3000	7.48	7.82	6.40	6.18	6.51	16	26	6	12	9	7.55	< 6.00	7.11	6.37	>36	9	15	6	8	CC50 [2]: > 100 µM
